# Laboratory results: publication PMC13435124 (The FASEB Journal, 2026)
# “Also recorded” adds a separate entry of the source.
# Columns and labels:
# N2a-APPswe cells [1] = assay: Nrf2-dependent gene expression; format: cell-based, mouse
# WT and APP/PS1 male mice = assay: Hippocampal gene expression, real-time RT-PCR; format: in vivo, mouse
# In short: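 Hippocampi of 11-month-old WT and APP/PS1 males after 1 month of intranasal PBS or test compound at 100 mg/kg. hAPP, Bace1, Il-1β, Iba1, Trem2, Hmox1, Ppargc1α and Bdnf mRNA measured by real-time RT-PCR.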
# [2] = system: AKT/GSK3β signaling in N2a-APPswe cells; assay: AKT and GSK3β phosphorylation, western blot; format: cell-based, mouse; settings: 250 μM, 30 min
# In short: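 Murine N2a-APPswe cells exposed to test compound at 250 μM for 5, 15 or 30 min; basal pAKT in untreated N2a-wt and N2a-APPswe read at 30 min. Protein by BCA; lysates denatured 5 min at 95°C. Membranes blocked 1 h RT in 5% BSA for phospho-proteins, primaries 1:1000 overnight at 4°C, HRP secondaries 1 h RT.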
# [3] = system: BV-2 cells exposed to LPS; assay: Nos2 and Il-1β mRNA in LPS-stimulated microglia, real-time RT-PCR; format: cell-based, mouse; settings: BV-2, 250 μM, LPS 50 ng/mL, 18 h
# In short: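 BV-2 cells given test compound at 250 μM, LPS 50 ng/mL added 30 min later, incubated 18 h. Nos2 and Il-1β mRNA measured by real-time RT-PCR. Mean ± SEM of four independent experiments, relative to untreated control.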
# Nrf2 in N2a-APPswe cells [4] = assay: Nrf2 activation, Nrf2 Transcription Factor Assay Kit; format: cell-based, mouse; settings: 250 μM
# In short: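 N2a-APPswe cells exposed to test compound at 250 μM for 2, 4 and 6 h. Nrf2 activation determined with a commercial kit.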
# APP/PS1 male mice [5] = assay: Fear conditioning test; format: in vivo, mouse; settings: 100 mg/kg, 1 month
# In short: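 10-month-old males, n = 5 per group, given intranasal PBS or test compound at 100 mg/kg for 1 month. Day 1: paired auditory–shock stimuli, return to cage 1 min after last pair. Day 2: freezing scored 5 min in context A. Day 3: altered context B, freezing scored 3 min, then 3 min with auditory cue.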
# WT female mice = assay: Safety: histopathology and serum biochemistry after 1 month intranasal dosing; format: in vivo, mouse; settings: intranasal 100 mg/kg
# In short: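 11-month-old WT females given intranasal PBS or test compound at 100 mg/kg for 1 month. Histopathology of heart, hippocampus, lung, liver and kidney. Serum GOT, GGT, ALP, albumin, creatinine and urea reported as mg/dL or IU/L.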
# [6] = source not given; cited from earlier work
# Nrf2 in N2a-APPswe cells [7] = assay: Nrf2 cytoplasmatic and nuclear protein levels, western blot; format: cell-based, mouse; settings: 250 μM, 6 h, vs untreated cells
# In short: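 N2a-APPswe cells exposed to test compound at 250 μM for 2, 4 and 6 h. Cytoplasmic and nuclear Nrf2 assessed by western blot.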
# BACE1 = BACE1 (Homo sapiens, UniProt P56817); assay: BACE1 activity assay; format: biochemical; settings: cell-free, tested at 50, 100 and 250 μM (Table S1)
# Sequence of BACE1 (P56817 46-457 limits assumed): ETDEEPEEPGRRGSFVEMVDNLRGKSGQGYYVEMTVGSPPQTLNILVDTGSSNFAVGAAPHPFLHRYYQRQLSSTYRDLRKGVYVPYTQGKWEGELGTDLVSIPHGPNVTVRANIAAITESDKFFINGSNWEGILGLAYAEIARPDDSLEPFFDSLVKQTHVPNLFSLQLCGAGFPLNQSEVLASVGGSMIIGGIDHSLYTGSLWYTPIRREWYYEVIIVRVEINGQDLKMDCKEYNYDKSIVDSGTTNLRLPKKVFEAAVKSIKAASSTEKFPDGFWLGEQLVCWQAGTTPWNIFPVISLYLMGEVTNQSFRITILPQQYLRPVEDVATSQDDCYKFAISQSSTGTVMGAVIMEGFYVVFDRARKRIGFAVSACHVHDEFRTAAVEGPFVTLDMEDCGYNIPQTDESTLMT
# BV-2 cells = assay: Nrf2 silencing; format: cell-based, mouse; settings: BV-2, Iso + LPS
# N2a-APPswe cells [8] = assay: Nrf2 silencing; format: cell-based, mouse
# [9] = Blood-brain barrier permeability, PAMPA with 2% porcine polar brain lipid; format: in vitro ADME; settings: 150 μg/mL, 16 h, cut-off 2.0 × 10^−6 cm s^−1 (Figure S4)
# In short: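 PAMPA blood–brain barrier model using membranes with 2% (w/v) porcine polar brain lipid. Permeability given as experimental Papp in cm/s. Mean of three independent experiments, each run in duplicate.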
# N2a-wt cells = assay: Cell metabolism, Alamar Blue; format: cell-based, mouse; settings: 24 h, Alamar Blue (Figure S1A)
# In short: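 Cells exposed 24 h to test compound at 500, 250, 100, 50 or 5 μM, DMSO final up to 0.1% v/v. Resazurin 50 μM in PBS added 3 h before the end. Absorbance read at 570 nm with 620 nm reference. Highest nontoxic concentration chosen from metabolic capacity.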
# APP/PS1 male mice [10] = assay: Novel object recognition test; format: in vivo, mouse; settings: APP/PS1 males, 100 mg/kg, 1 month
# In short: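 Behavioural testing in 10-month-old APP/PS1 and WT littermate males, randomised n = 5 per group. Intranasal PBS or test compound at 100 mg/kg for 1 month. Distance travelled also recorded.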
# [11] = N2a-APPswe, 1, 3 and 6 h (Figure S2)
# [12] = APP/PS1 + Iso vs APP/PS1, 100 mg/kg, 1 month
# [13] = APP/PS1 males, 100 mg/kg, 1 month
# [14] = WT and APP/PS1 males, 100 mg/kg, 1 month, not significant
structure (smiles),measurement,setting,value
"CC=Cc1ccc(O)c(OC)c1 [Iso, 2‐methoxy‐4‐(prop‐1‐en‐1‐yl) phenol]",Hmox1 gene expression (reduced in N2a-APPswe),"N2a-APPswe cells [1]; N2a-APPswe, 250 μM, 3 h and 6 h",significantly reverted
same,Nqo1 gene expression,N2a-APPswe cells [1]; [11],induced
same,Sod1 gene expression,N2a-APPswe cells [1]; [11],induced
same,decrease in Bdnf gene of APP/PS1 mice,WT and APP/PS1 male mice; [12],reversed
same,reduction in Ppargc1α mRNA levels of APP/PS1 mice,WT and APP/PS1 male mice; [12],reversed
same,Iba1 expression in hippocampus,WT and APP/PS1 male mice; [13],increased
same,h-APP gene expression in hippocampus,WT and APP/PS1 male mice; [13],not affected
same,increase in Trem2 gene expression (trend),WT and APP/PS1 male mice; [13],1.6 fold
same,reduction of Bace1 mRNA levels,"WT and APP/PS1 male mice; Iso-treated 11-month-old animals, 100 mg/kg, not significant",~ 4 fold
same,Bace1 mRNA levels in hippocampus,WT and APP/PS1 male mice; [14],clear tendency toward a reduction
same,Il1β mRNA levels in hippocampus,WT and APP/PS1 male mice; [14],clear tendency toward a reduction; also recorded: markedly reduced
same,Trem2 mRNA levels in hippocampus,"WT and APP/PS1 male mice; WT males, 100 mg/kg, 1 month",decreased
same,Hmox1 expression in hippocampus,"WT and APP/PS1 male mice; both WT and APP/PS1 males, 100 mg/kg, 1 month",increased
same,AKT phosphorylated levels,[2],AKT activation
same,GSK3β phosphorylated (Ser9) levels,[2],GSK3β inactivation
same,LPS-induced Il-1β gene expression,[3],reduced
same,LPS-induced Nos2 gene expression,[3],reduced
same,Nrf2 activation (ELISA kit),Nrf2 in N2a-APPswe cells [4],increased Nrf2 activation
same,"% of freezing, contextual memory (day 2)",APP/PS1 male mice [5]; APP/PS1 males,clear but not significant increase
same,associative memory (day 3),APP/PS1 male mice [5]; males,no differences were detected
same,LDL cholesterol,WT female mice; 11-month-old WT females,reduction
same,hippocampus histopathology,WT female mice; WT females,Increased cell activation
same,kidney histopathology,WT female mice; WT females,cellular eosinophilia and tubular epithelial hypertrophy
same,liver histopathology (hepatic steatosis seen in VEH),WT female mice; WT females,also maintained
same,serum albumin,WT female mice; WT females,no alterations were detected
same,serum alkaline phosphatase (ALP),WT female mice; WT females,no alterations were detected
same,serum creatinine,WT female mice; WT females,no alterations were detected
same,serum gamma-glutamyl transferase (GGT),WT female mice; WT females,no alterations were detected
same,serum glutamic oxaloacetic transaminase (GOT),WT female mice; WT females,no alterations were detected
same,serum urea,WT female mice; WT females,no alterations were detected
same,heart histopathology,"WT female mice; WT females, vs VEH",No histopathological changes were observed
same,octanol-water partition coefficient (logP),[6],3.04
same,Nrf2 nuclear levels,Nrf2 in N2a-APPswe cells [7],significantly increased
same,BACE1 activity,BACE1,inhibited
same,Iso-induced NO decrease in siGAPDH- or siNeg-transfected cells,BV-2 cells,not affected
same,Iso-induced NO decrease in siNrf2-transfected cells,BV-2 cells,reversed
same,Aβ40 peptide levels,"N2a-APPswe cells [8]; not transfected N2a-APPswe, silencing experiment set, 24 h",significantly decreased
same,Aβ40 levels in Nrf2-silenced cells,"N2a-APPswe cells [8]; siNrf2 + Iso, N2a-APPswe, 36 h after transfection",further decreased
same,BBB permeability (PAMPA Papp),[9],could cross the BBB
same,highest nontoxic concentration tested,N2a-wt cells,250 µM
same,percentage of investigations in the novel object (decreased in APP/PS1 VEH),APP/PS1 male mice [10],reverted
same,recognition index (lowered in APP/PS1 VEH),APP/PS1 male mice [10],reversed
